Experimental data taken from article PMC6955635 (Drug Design, Development and Therapy, 2020).

How the values were obtained:
healthy males [1] = test: Adverse events, single-dose administration study; format: in vivo, human; settings: single 12-h iv infusion, n = 6, number of subjects (%)
How it was run: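 Randomized, double-blind, dose-escalation study in healthy Japanese men: 8 per group, 1:3 placebo (D-mannitol) versus test compound at 3, 9 or 15 ng/kg/min. Single continuous IV infusion over 12 h (±30 min), hospitalized from the day before to the day after. Each escalation followed safety review of the next-day results. AEs were monitored throughout, plus vital signs, labs, physical exams and 12-lead ECG at set times. Monitor ECG ran to 24 h post-dose.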

healthy males [2] = test: Adverse events, multiple-dose administration study; format: in vivo, human
[3] = Pharmacokinetics, plasma AM, single-dose administration study; format: in vivo, human; settings: for AUC(0-t) / Cmax / Tmax / half-life: male, human, plasma, iv
[4] = Pharmacokinetics, plasma AM, multiple-dose administration study; format: in vivo, human; settings: for half-life: T1/2 (terminal plasma elimination half-life), Phoenix WinNonlin; for half-life / Tmax: multiple administration, 8-h iv infusion 15 ng/kg/min per day for 7 days, mean ± SD; for Tmax: Tmax (time to maximum measured plasma concentration)
healthy males [5] = test: Clinical laboratory tests; format: in vivo, human; settings: all AM doses, single- and multiple-dose studies
[6] = system: normotensive and hypertensive patients; settings: 30 ng/kg/min, after 90 min of intravenous infusion; cited from earlier work
[7] = male, human, plasma, iv, 15 ng/kg/min, Day 1
[8] = male, human, plasma, iv, 15 ng/kg/min, Day 7

Structure (SMILES): CC[C@H](C)[C@H](NC(=O)[C@H](CCC(N)=O)NC(=O)[C@H](Cc1c[nH]cn1)NC(=O)[C@H](C)NC(=O)[C@H](CC(C)C)NC(=O)[C@H](CCCCN)NC(=O)[C@H](CCC(N)=O)NC(=O)[C@@H](NC(=O)[C@@H](NC(=O)[C@@H]1CSSC[C@H](NC(=O)CNC(=O)[C@H](Cc2ccccc2)NC(=O)[C@H](CO)NC(=O)[C@H](CCCNC(=N)N)NC(=O)[C@H](CC(C)C)NC(=O)CNC(=O)[C@H](CCC(N)=O)NC(=O)[C@H](Cc2ccccc2)NC(=O)[C@H](CC(N)=O)NC(=O)[C@H](CC(N)=O)NC(=O)[C@H](CCSC)NC(=O)[C@H](CO)NC(=O)[C@H](CCC(N)=O)NC(=O)[C@H](CCCNC(=N)N)NC(=O)[C@@H](N)Cc2ccc(O)cc2)C(=O)N[C@@H](CCCNC(=N)N)C(=O)N[C@@H](Cc2ccccc2)C(=O)NCC(=O)N[C@@H]([C@@H](C)O)C(=O)N1)[C@@H](C)O)C(C)C)C(=O)N[C@@H](Cc1ccc(O)cc1)C(=O)N[C@@H](CCC(N)=O)C(=O)N[C@@H](Cc1ccccc1)C(=O)N[C@H](C(=O)N[C@@H](CC(=O)O)C(=O)N[C@@H](CCCCN)C(=O)N[C@@H](CC(=O)O)C(=O)N[C@@H](CCCCN)C(=O)N[C@@H](CC(=O)O)C(=O)N[C@@H](CC(N)=O)C(=O)N[C@H](C(=O)N[C@@H](C)C(=O)N1CCC[C@H]1C(=O)N[C@@H](CCCNC(=N)N)C(=O)N[C@@H](CO)C(=O)N[C@@H](CCCCN)C(=O)N[C@H](C(=O)N[C@@H](CO)C(=O)N1CCC[C@H]1C(=O)N[C@@H](CCC(N)=O)C(=O)NCC(=O)N[C@@H](Cc1ccc(O)cc1)C(N)=O)[C@@H](C)CC)C(C)C)[C@@H](C)O [Adrenomedullin]
- Any adverse event (healthy males [1]; high dose 15 ng/kg/min): 2(33.3%)
- Deaths (healthy males [1]; high dose 15 ng/kg/min): 0
- Diarrhea (gastrointestinal disorders) (healthy males [1]; high dose 15 ng/kg/min): 0
- Headache (nervous system disorders) (healthy males [1]; high dose 15 ng/kg/min): 1(16.7%)
- Palpitations (cardiac disorders) (healthy males [1]; high dose 15 ng/kg/min): 0
- Serious adverse events (healthy males [1]; high dose 15 ng/kg/min): 0
- Severe adverse events (healthy males [1]; high dose 15 ng/kg/min): 0
- Treatment-related adverse events (healthy males [1]; high dose 15 ng/kg/min): 2(33.3%)
- Wenckebach type atrioventricular block (cardiac disorders) (healthy males [1]; high dose 15 ng/kg/min): 1(16.7%)
- Any adverse event (healthy males [1]; low dose 3 ng/kg/min): 0
- Deaths (healthy males [1]; low dose 3 ng/kg/min): 0
- Diarrhea (gastrointestinal disorders) (healthy males [1]; low dose 3 ng/kg/min): 0
- Headache (nervous system disorders) (healthy males [1]; low dose 3 ng/kg/min): 0
- Palpitations (cardiac disorders) (healthy males [1]; low dose 3 ng/kg/min): 0
- Serious adverse events (healthy males [1]; low dose 3 ng/kg/min): 0
- Severe adverse events (healthy males [1]; low dose 3 ng/kg/min): 0
- Treatment-related adverse events (healthy males [1]; low dose 3 ng/kg/min): 0
- Wenckebach type atrioventricular block (cardiac disorders) (healthy males [1]; low dose 3 ng/kg/min): 0
- Any adverse event (healthy males [1]; medium dose 9 ng/kg/min): 3(50.0%)
- Deaths (healthy males [1]; medium dose 9 ng/kg/min): 0
- Diarrhea (gastrointestinal disorders) (healthy males [1]; medium dose 9 ng/kg/min): 0
- Headache (nervous system disorders) (healthy males [1]; medium dose 9 ng/kg/min): 1(16.7%)
- Palpitations (cardiac disorders) (healthy males [1]; medium dose 9 ng/kg/min): 0
- Serious adverse events (healthy males [1]; medium dose 9 ng/kg/min): 0
- Severe adverse events (healthy males [1]; medium dose 9 ng/kg/min): 0
- Treatment-related adverse events (healthy males [1]; medium dose 9 ng/kg/min): 3(50.0%)
- Wenckebach type atrioventricular block (cardiac disorders) (healthy males [1]; medium dose 9 ng/kg/min): 2(33.3%)
- ECG abnormalities, including monitor ECG (healthy males [2]; 15 ng/kg/min 8 h per day for 7 days): not reported
- Withdrawal from the study due to headache (healthy males [2]; AM 15 ng/kg/min group, n = 6): one withdrawal
- Increase of Cmax compared to the basal concentration of AM ([3]; high-dose AM group (15 ng/kg/min), single 12-h iv infusion): sevenfold
- AUC(0-t) ([3]; 3 ng/kg/min): 0.163 ± 0.0212 ng·h/mL
- Cmax ([3]; 3 ng/kg/min): 0.01 ± 0.0011 ng/mL
- Tmax ([3]; 3 ng/kg/min): 9.3 ± 4.7 h
- half-life ([3]; 3 ng/kg/min): 1.04 ± 0.92 h
- AUC(0-t) ([3]; 9 ng/kg/min): 0.295 ± 0.0521 ng·h/mL
- Cmax ([3]; 9 ng/kg/min): 0.0255 ± 0.0037 ng/mL
- Tmax ([3]; 9 ng/kg/min): 10.7 ± 1.6 h
- half-life ([3]; 9 ng/kg/min): 0.3 ± 0.2 h
- AUC(0-t) ([3]; 15 ng/kg/min): 0.532 ± 0.0915 ng·h/mL
- Cmax ([3]; 15 ng/kg/min): 0.0504 ± 0.0093 ng/mL
- Tmax ([3]; 15 ng/kg/min): 10 ± 2.2 h
- half-life ([3]; 15 ng/kg/min): 0.23 ± 0.15 h
- Accumulation of plasma AM ([4]; after the end of the 7-day AM administration, 15 ng/kg/min 8 h per day): accumulation was not observed
- Cmax ([4]; male, human, plasma, iv, 15 ng/kg/min): 0.0479 ± 0.0109 ng/mL
- half-life [4, 7]: 0.45 ± 0.66 h
- half-life [4, 8]: 0.17 ± 0.07 h
- Tmax [4, 7]: 7.2 ± 1.1 h
- Tmax [4, 8]: 6.8 ± 1.1 h
- Changes in clinical laboratory test values (healthy males [5]): no changes due to the direct effect of AM
- Effect on BP [6]: clear decrease in BP
